The source made the active and inactive calls. The rule behind the calls is not given here.
Assays:
[1] = target: T1, Serine/threonine-protein kinase Chk1 (Homo sapiens) (UniProt O14757); assay: Inhibition of CHK1 (unknown origin) assessed as residual activity at 1 uM relative to control
T1 sequence (whole entry): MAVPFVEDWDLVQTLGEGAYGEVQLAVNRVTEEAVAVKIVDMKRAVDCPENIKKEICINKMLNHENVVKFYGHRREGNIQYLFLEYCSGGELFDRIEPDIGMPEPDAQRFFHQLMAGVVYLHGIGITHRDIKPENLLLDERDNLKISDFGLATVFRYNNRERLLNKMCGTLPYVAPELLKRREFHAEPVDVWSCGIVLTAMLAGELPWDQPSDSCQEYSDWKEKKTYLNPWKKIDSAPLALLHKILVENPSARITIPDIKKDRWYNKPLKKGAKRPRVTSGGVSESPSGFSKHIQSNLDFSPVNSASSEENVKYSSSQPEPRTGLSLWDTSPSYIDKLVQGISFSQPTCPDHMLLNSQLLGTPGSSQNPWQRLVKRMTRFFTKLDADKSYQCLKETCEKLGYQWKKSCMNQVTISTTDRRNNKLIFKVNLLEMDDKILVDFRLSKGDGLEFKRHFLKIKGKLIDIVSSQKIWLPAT

[2] = target: Cyclin-dependent kinase 2/cyclin E1 (Homo sapiens) (UniProt P24864+P24941); assay: Inhibition of CDK2/CycE (unknown origin) assessed as residual activity at 1 uM relative to control; type: protein-complex assay
[3] = tested on: MCF7; assay: Antiproliferative activity against human MCF7 cells after 3 days by sulforhodamine B assay; type: functional; details: MCF7, 72 h
Procedure, shortened: (§1)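 Tested in the NCI 60 cell line panel. GI50 is the concentration giving 50% inhibition of cell growth, and values are the mean of two series of tests.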

[4] = tested on: OVCAR-8; assay: Antiproliferative activity against human OVCAR8 cells after 3 days by sulforhodamine B assay; type: functional; details: OVCAR-8, 72 h; procedure, shortened: as §1
[5] = tested on: OVCAR-3; assay: Antiproliferative activity against human OVCAR3 cells after 3 days by sulforhodamine B assay; type: functional; details: OVCAR-3, 72 h; procedure, shortened: as §1
[6] = Antiproliferative activity against human OVCAR4 cells after 3 days by sulforhodamine B assay; type: functional; details: OVCAR-4, 72 h; procedure, shortened: as §1
[7] = Antiproliferative activity against human SF539 cells after 3 days by sulforhodamine B assay; type: functional; details: SF-539, 72 h; procedure, shortened: as §1
[8] = tested on: SW-620; assay: Antiproliferative activity against human SW620 cells after 3 days by sulforhodamine B assay; type: functional; details: SW-620, 72 h
[9] = tested on: NCI-H460; assay: Antiproliferative activity against human NCI-H460 cells after 3 days by sulforhodamine B assay; type: functional; details: NCI-H460, 72 h; procedure, shortened: as §1
[10] = target: Death-associated protein kinase 3 (Homo sapiens) (UniProt O43293); assay: Inhibition of human ZIPK assessed as residual activity at 1 uM relative to control
[11] = target: Serine/threonine-protein kinase 33 (Homo sapiens) (UniProt Q9BYT3); assay: Inhibition of human STK33 assessed as residual activity at 1 uM relative to control
[12] = target: Ribosomal protein S6 kinase alpha-1 (Homo sapiens) (UniProt Q15418); assay: Inhibition of human Rsk1 assessed as residual activity at 1 uM relative to control
[13] = tested on: MOLT-4; assay: Antiproliferative activity against human MOLT4 cells after 3 days by sulforhodamine B assay; type: functional; details: MOLT-4, 72 h; procedure, shortened: as §1
[14] = tested on: MCF7; assay: Induction of apoptosis in human MCF7 cells assessed as PARP cleavage at 1 uM after 24 hrs by Western blot analysis; type: functional, cell-based
Procedure, shortened: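 Cells were lysed in urea lysis buffer (6 M urea, NaF, Na3VO4, protease inhibitors). 20–40 µg protein was run on 10% SDS-PAGE and detected by ECL. Primary antibodies (pAkt S473, PARP, β-actin loading control) were used at 1:1000 overnight at 4 °C. DMSO was the vehicle control. For the pAkt blots, cells were treated for 2 h with Ly294002 as positive control.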

[15] = target: Serine/threonine-protein kinase pim-3 (Homo sapiens) (UniProt Q86V86); assay: Inhibition of human Pim-3 assessed as residual activity at 1 uM relative to control
[16] = target: Serine/threonine-protein kinase PAK 3 (Homo sapiens) (UniProt O75914); assay: Inhibition of human PAK3 assessed as residual activity at 1 uM relative to control
[17] = target: Serine/threonine-protein kinase PAK 2 (Homo sapiens) (UniProt Q13177); assay: Inhibition of human PAK2 assessed as residual activity at 1 uM relative to control
[18] = target: Serine/threonine-protein kinase MRCK beta (Homo sapiens) (UniProt Q9Y5S2); assay: Inhibition of human MRCKbeta assessed as residual activity at 1 uM relative to control
[19] = target: Casein kinase II (Homo sapiens) (UniProt P67870+P68400+P19784); assay: Inhibition of CK2-mediated Wnt signaling in human MCF7 cells assessed as reduction of beta-catenin level at 1 uM after 15 mins by Western blot analysis; type: cell-based
Procedure, shortened: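 MCF7 cells were grown at 37 °C and 5% CO2 in DMEM with 10% heat-inactivated FBS and penicillin/streptomycin. Cells were exposed to 1 µM for the indicated times, with DMSO as the untreated control. Extracts were made in urea lysis buffer, and 20–40 µg protein was run on 10% SDS–PAGE. Blots were probed with primary antibodies (1:1000, overnight, 4 °C) and read by ECL, with β-actin as loading control.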

[20] = target: Tyrosine-protein kinase HCK (Homo sapiens) (UniProt P08631); assay: Inhibition of human Hck assessed as residual activity at 1 uM relative to control
[21] = target: Ephrin type-A receptor 3 (Homo sapiens) (UniProt P29320); assay: Inhibition of human EphA3 assessed as residual activity at 1 uM relative to control
[22] = target: Tyrosine-protein kinase CSK (Homo sapiens) (UniProt P41240); assay: Inhibition of human CSK assessed as residual activity at 1 uM relative to control
[23] = target: Calcium/calmodulin-dependent protein kinase type II subunit delta (Homo sapiens) (UniProt Q13557); assay: Inhibition of human CaMK2delta assessed as residual activity at 1 uM relative to control
[24] = target: Tyrosine-protein kinase BTK (Homo sapiens) (UniProt Q06187); assay: Inhibition of human BTK assessed as residual activity at 1 uM relative to control
[25] = target: Tyrosine-protein kinase Fgr (Homo sapiens) (UniProt P09769); assay: Inhibition of FGR (unknown origin) assessed as residual activity at 10 uM relative to control
[26] = target: Aurora kinase C (Homo sapiens) (UniProt Q9UQB9); assay: Inhibition of Aurora-C (unknown origin) assessed as residual activity at 10 uM relative to control
[27] = target: Vascular endothelial growth factor receptor 3 (Homo sapiens) (UniProt P35916); assay: Inhibition of VEGF-R3 (unknown origin) assessed as residual activity at 1 uM relative to control
[28] = target: Vascular endothelial growth factor receptor 2 (Homo sapiens) (UniProt P35968); assay: Inhibition of VEGF-R2 (unknown origin) assessed as residual activity at 1 uM relative to control
[29] = target: Platelet-derived growth factor receptor alpha (Homo sapiens) (UniProt P16234); assay: Inhibition of PDGFR-alpha (unknown origin) assessed as residual activity at 1 uM relative to control

Serine/threonine-protein kinase 33 (Homo sapiens), sequence (Q9BYT3 whole entry, looked up): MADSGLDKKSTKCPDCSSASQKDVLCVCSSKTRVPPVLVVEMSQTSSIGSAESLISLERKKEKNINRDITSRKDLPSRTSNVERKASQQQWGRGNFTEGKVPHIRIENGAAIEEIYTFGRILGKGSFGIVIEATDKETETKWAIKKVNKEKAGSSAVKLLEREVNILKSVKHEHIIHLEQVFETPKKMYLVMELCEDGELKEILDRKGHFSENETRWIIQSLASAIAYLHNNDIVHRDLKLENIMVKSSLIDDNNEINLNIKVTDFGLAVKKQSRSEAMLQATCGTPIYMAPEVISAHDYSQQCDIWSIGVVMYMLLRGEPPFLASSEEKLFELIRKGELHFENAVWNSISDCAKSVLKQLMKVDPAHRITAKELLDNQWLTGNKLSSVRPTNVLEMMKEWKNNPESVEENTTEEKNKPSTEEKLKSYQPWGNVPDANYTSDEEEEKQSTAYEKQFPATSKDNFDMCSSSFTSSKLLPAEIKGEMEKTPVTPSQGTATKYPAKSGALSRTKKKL
Ephrin type-A receptor 3 (Homo sapiens), sequence (P29320 whole entry): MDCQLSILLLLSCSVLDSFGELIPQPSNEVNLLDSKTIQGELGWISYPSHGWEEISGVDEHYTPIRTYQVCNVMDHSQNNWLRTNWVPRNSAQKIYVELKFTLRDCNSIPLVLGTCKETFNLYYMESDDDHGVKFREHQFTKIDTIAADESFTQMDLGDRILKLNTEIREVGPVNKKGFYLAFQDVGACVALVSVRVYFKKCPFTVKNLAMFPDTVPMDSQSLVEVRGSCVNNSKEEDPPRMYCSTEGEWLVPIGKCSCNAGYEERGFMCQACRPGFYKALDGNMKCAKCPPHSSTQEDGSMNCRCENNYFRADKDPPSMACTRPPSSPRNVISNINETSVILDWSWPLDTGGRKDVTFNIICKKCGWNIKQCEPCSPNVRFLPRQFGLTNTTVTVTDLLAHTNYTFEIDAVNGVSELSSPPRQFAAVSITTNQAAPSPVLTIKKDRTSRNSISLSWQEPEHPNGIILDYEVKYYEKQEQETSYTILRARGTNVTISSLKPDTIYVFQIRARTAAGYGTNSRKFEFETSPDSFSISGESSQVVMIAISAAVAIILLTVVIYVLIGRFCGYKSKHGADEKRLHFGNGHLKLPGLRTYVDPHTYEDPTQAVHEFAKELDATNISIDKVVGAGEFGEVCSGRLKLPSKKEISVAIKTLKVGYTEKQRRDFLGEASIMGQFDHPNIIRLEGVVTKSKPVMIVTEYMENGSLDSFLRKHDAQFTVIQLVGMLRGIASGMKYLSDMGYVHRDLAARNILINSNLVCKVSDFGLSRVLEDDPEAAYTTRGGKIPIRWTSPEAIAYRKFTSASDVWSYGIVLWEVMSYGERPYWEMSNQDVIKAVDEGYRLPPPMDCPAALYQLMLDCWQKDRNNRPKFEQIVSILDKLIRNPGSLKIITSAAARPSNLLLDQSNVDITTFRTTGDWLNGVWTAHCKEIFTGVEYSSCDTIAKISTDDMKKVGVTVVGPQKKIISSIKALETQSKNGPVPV
Calcium/calmodulin-dependent protein kinase type II subunit delta (Homo sapiens), sequence (Q13557 whole entry): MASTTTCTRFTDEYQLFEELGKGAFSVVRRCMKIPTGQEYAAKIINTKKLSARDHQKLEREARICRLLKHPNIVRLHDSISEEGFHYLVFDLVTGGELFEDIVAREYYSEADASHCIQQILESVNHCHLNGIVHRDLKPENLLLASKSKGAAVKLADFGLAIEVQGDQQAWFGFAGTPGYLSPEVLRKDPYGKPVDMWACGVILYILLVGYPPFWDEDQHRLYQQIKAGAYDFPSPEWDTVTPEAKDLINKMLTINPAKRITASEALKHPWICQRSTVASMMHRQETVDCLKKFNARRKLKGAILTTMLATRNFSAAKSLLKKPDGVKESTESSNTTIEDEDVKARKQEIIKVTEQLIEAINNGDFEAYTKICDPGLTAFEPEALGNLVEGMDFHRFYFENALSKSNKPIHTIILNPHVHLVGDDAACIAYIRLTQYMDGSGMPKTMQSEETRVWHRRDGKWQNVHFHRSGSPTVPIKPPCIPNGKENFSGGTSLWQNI
Tyrosine-protein kinase BTK (Homo sapiens), sequence (Q06187 whole entry): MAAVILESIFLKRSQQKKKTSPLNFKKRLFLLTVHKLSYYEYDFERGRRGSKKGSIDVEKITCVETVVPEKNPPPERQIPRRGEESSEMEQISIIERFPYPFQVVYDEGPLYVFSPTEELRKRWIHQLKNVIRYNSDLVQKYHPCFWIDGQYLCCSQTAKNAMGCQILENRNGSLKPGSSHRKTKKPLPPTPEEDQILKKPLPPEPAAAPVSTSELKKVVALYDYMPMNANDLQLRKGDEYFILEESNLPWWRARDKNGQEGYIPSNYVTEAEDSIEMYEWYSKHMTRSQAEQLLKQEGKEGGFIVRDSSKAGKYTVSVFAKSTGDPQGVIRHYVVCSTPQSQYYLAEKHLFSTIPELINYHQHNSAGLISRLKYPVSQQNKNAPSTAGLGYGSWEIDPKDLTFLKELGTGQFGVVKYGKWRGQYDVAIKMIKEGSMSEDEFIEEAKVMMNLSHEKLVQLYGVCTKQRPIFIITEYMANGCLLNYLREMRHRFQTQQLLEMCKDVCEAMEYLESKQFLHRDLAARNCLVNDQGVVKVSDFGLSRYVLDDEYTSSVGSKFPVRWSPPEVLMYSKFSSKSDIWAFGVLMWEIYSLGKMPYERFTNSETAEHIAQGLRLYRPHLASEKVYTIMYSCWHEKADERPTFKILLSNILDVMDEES
Ribosomal protein S6 kinase alpha-1 (Homo sapiens), sequence (Q15418 whole entry): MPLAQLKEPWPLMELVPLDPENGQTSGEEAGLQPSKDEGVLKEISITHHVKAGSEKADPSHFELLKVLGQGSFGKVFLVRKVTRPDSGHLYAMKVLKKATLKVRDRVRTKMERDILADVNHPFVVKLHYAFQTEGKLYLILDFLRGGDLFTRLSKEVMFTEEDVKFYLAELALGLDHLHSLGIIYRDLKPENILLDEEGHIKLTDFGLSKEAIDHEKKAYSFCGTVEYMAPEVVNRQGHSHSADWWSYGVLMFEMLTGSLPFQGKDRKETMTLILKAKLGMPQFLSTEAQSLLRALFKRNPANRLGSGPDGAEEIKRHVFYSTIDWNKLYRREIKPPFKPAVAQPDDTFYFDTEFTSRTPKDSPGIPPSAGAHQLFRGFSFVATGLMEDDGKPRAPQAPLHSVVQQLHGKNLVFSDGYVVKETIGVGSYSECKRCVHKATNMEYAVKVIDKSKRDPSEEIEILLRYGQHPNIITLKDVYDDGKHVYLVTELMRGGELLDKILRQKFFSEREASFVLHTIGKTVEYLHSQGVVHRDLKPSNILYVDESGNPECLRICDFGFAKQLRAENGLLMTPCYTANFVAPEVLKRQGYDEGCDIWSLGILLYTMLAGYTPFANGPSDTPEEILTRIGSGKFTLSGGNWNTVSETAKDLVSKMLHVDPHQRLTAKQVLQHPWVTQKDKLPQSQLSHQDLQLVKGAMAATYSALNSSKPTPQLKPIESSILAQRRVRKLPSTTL
Serine/threonine-protein kinase MRCK beta (Homo sapiens), sequence (Q9Y5S2 whole entry): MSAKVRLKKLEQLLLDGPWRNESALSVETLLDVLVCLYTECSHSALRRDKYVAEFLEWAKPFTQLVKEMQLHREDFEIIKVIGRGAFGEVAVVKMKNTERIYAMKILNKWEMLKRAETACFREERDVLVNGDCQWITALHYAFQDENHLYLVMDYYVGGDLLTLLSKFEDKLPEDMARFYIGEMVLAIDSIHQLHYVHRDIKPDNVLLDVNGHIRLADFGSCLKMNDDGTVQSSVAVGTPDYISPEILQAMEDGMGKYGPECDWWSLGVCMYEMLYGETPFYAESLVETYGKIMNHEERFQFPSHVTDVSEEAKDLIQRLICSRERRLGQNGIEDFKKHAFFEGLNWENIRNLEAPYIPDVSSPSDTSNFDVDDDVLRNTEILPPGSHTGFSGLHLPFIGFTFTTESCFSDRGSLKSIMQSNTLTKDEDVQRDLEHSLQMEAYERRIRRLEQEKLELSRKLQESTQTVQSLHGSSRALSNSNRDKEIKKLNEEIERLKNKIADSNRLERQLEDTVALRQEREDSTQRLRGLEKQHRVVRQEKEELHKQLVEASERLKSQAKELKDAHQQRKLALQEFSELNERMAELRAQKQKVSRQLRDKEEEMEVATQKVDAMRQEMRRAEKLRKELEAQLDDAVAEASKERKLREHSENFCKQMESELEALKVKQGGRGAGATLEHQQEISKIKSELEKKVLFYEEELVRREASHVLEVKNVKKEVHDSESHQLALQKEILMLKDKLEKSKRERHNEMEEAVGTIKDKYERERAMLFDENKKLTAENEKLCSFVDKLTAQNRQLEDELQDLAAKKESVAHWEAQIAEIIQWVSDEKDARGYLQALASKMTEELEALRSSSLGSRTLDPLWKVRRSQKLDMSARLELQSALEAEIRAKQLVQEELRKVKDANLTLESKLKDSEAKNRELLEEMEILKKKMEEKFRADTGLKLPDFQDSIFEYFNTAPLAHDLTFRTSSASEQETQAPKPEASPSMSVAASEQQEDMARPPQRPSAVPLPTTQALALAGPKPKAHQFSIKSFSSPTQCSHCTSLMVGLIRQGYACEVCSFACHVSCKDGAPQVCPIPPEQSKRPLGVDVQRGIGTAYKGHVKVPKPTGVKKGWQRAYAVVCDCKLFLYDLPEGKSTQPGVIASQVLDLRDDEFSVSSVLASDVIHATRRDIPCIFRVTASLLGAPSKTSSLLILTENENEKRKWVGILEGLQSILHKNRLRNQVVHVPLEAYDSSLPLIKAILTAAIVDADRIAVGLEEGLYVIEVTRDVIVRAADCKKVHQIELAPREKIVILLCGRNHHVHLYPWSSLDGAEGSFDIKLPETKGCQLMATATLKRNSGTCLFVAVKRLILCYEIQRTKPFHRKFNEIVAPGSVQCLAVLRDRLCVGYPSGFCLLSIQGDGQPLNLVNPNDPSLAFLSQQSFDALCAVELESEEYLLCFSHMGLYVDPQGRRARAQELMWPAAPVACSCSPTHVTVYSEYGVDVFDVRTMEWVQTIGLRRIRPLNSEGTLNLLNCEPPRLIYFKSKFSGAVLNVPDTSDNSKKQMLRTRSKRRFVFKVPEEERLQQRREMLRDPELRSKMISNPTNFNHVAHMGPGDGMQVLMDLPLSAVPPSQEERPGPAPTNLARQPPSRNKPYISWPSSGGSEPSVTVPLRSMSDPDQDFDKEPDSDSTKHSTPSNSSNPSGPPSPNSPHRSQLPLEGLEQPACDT

- Activity [1]: 99%
- Activity [2]: 90%
- GI50 [3]: 1090 nM
- GI50 [4]: 1370 nM
- GI50 [5]: 289 nM
- GI50 [8]: 1410 nM
- GI50 [9]: 307 nM
- Activity [11]: 91%
- Activity [12]: 114%
- GI50 [13]: 3320 nM
- Activity [15]: 74%
- Activity [16]: 111%
- Activity [17]: 124%
- Activity [18]: 102%
- inhibition [19]: Active
- Activity [20]: 100%
- Activity [21]: 83%
- Activity [22]: 122%
- Activity [23]: 110%
- Activity [24]: 140%
- Activity [25]: 93%
- Activity [26]: 76%
- Activity [27]: 82%
- Activity [28]: 93%
- Activity [29]: 94%
SMILES: O=C1Nc2ncccc2/C1=C1/Nc2ncccc2C1=O
- GI50 [6]: 1090 nM
- GI50 [7]: 1900 nM
- Activity [10]: 118%
- Activity [14]: Active
